Test results taken from ChEMBL document CHEMBL1671676, “In vitro activity of nemonoxacin, a novel nonfluorinated quinolone, against 2,440 clinical isolates” (2009).
Converted amounts (≈) assume the structure as drawn.

What was measured:
Format in all cases: functional
[1] = tested on: Staphylococcus epidermidis; assay: Antibacterial activity against methicillin-susceptible Staphylococcus epidermidis assessed as percent cumulative susceptible isolates at minimum inhibitory concentration of 4 ug/ml by CLSI broth microdilution method; parameters: scale not given: the % may be the effect or the level left
Streptococcus pneumoniae [2] = assay: Antibacterial activity against Streptococcus pneumoniae assessed as percent cumulative susceptible isolates at minimum inhibitory concentration of 0.06 ug/ml by CLSI broth microdilution method; parameters: scale not given: the % may be the effect or the level left
Streptococcus pneumoniae [3] = assay: Antibacterial activity against Streptococcus pneumoniae assessed as percent cumulative susceptible isolates at minimum inhibitory concentration of […] by CLSI broth microdilution method; parameters: scale not given: the % may be the effect or the level left
Streptococcus pneumoniae [4] = assay: Antibacterial activity against penicillin-resistant Streptococcus pneumoniae assessed as percent cumulative susceptible isolates at minimum inhibitory concentration of […] by CLSI broth microdilution method; parameters: scale not given: the % may be the effect or the level left
Enterococcus faecalis = assay: Antibacterial activity against Enterococcus faecalis assessed as percent cumulative susceptible isolates at minimum inhibitory concentration of 1 ug/ml by CLSI broth microdilution method; parameters: scale not given: the % may be the effect or the level left
Pseudomonas aeruginosa [5] = assay: Antibacterial activity against Pseudomonas aeruginosa assessed as percent cumulative susceptible isolates at minimum inhibitory concentration of 0.5 ug/ml by CLSI broth microdilution method; parameters: scale not given: the % may be the effect or the level left
Pseudomonas aeruginosa [6] = assay: Antibacterial activity against Pseudomonas aeruginosa assessed as percent cumulative susceptible isolates at minimum inhibitory concentration of 1 ug/ml by CLSI broth microdilution method; parameters: scale not given: the % may be the effect or the level left
Pseudomonas aeruginosa [7] = assay: Antibacterial activity against Pseudomonas aeruginosa assessed as percent cumulative susceptible isolates at minimum inhibitory concentration of 32 ug/ml by CLSI broth microdilution method; parameters: scale not given: the % may be the effect or the level left
[8] = tested on: Stenotrophomonas maltophilia; assay: Antibacterial activity against Stenotrophomonas maltophilia assessed as percent cumulative susceptible isolates at minimum inhibitory concentration of 1 ug/ml by CLSI broth microdilution method; parameters: scale not given: the % may be the effect or the level left
[9] = tested on: Stenotrophomonas maltophilia; assay: Antibacterial activity against Stenotrophomonas maltophilia assessed as percent cumulative susceptible isolates at minimum inhibitory concentration of 4 ug/ml by CLSI broth microdilution method; parameters: scale not given: the % may be the effect or the level left
Acinetobacter baumannii [10] = assay: Antibacterial activity against Acinetobacter baumannii assessed as percent cumulative susceptible isolates at minimum inhibitory concentration of 0.5 ug/ml by CLSI broth microdilution method; parameters: scale not given: the % may be the effect or the level left
Acinetobacter baumannii [11] = assay: Antibacterial activity against Acinetobacter baumannii assessed as percent cumulative susceptible isolates at minimum inhibitory concentration of 1 ug/ml by CLSI broth microdilution method; parameters: scale not given: the % may be the effect or the level left
Acinetobacter baumannii [12] = assay: Antibacterial activity against Acinetobacter baumannii assessed as percent cumulative susceptible isolates at minimum inhibitory concentration of 16 ug/ml by CLSI broth microdilution method; parameters: scale not given: the % may be the effect or the level left
Enterobacteriaceae = assay: Antibacterial activity against Enterobacteriaceae by CLSI M7-A7 broth microdilution method
Staphylococcus aureus [13] = assay: Antibacterial activity against methicillin-susceptible Staphylococcus aureus assessed as percent cumulative susceptible isolates at minimum inhibitory concentration of 0.06 ug/ml by CLSI broth microdilution method; parameters: scale not given: the % may be the effect or the level left
Staphylococcus aureus [14] = assay: Antibacterial activity against methicillin-susceptible Staphylococcus aureus assessed as percent cumulative susceptible isolates at minimum inhibitory concentration of 0.5 ug/ml by CLSI broth microdilution method; parameters: scale not given: the % may be the effect or the level left
Staphylococcus aureus [15] = assay: Antibacterial activity against methicillin-susceptible Staphylococcus aureus assessed as percent cumulative susceptible isolates at minimum inhibitory concentration of 1 ug/ml by CLSI broth microdilution method; parameters: scale not given: the % may be the effect or the level left
Staphylococcus aureus [16] = assay: Antibacterial activity against methicillin-susceptible Staphylococcus aureus assessed as percent cumulative susceptible isolates at minimum inhibitory concentration of 8 ug/ml by CLSI broth microdilution method; parameters: scale not given: the % may be the effect or the level left
Staphylococcus aureus [17] = assay: Antibacterial activity against methicillin-susceptible Staphylococcus aureus assessed as percent cumulative susceptible isolates at minimum inhibitory concentration of 32 ug/ml by CLSI broth microdilution method; parameters: scale not given: the % may be the effect or the level left
Summary of the method: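 Clinical isolates tested by CLSI broth microdilution using 96-well panels of doubling drug dilutions in cation-adjusted Mueller-Hinton broth with 5% lysed horse blood. MIC was read from these panels. Panel quality control used CLSI ATCC strains, including S. pneumoniae 49619, S. aureus 29213, E. faecalis 29212 and E. coli 25922. Cumulative percentages of isolates were tabulated at each MIC.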

Staphylococcus aureus [18] = assay: Antibacterial activity against methicillin-resistant Staphylococcus aureus assessed as percent cumulative susceptible isolates at minimum inhibitory concentration of […] by CLSI broth microdilution method; parameters: scale not given: the % may be the effect or the level left
Staphylococcus aureus [19] = assay: Antibacterial activity against methicillin-resistant Staphylococcus aureus assessed as percent cumulative susceptible isolates at minimum inhibitory concentration of 1 ug/ml by CLSI broth microdilution method; parameters: scale not given: the % may be the effect or the level left
Enterococcus faecium [20] = assay: Antibacterial activity against Enterococcus faecium assessed as percent cumulative susceptible isolates at minimum inhibitory concentration of 2 ug/ml by CLSI broth microdilution method; parameters: scale not given: the % may be the effect or the level left
Enterococcus faecium [21] = assay: Antibacterial activity against Enterococcus faecium assessed as percent cumulative susceptible isolates at minimum inhibitory concentration of 4 ug/ml by CLSI broth microdilution method; parameters: scale not given: the % may be the effect or the level left
Enterococcus faecium [22] = assay: Antibacterial activity against Enterococcus faecium assessed as percent cumulative susceptible isolates at minimum inhibitory concentration of 32 ug/ml by CLSI broth microdilution method; parameters: scale not given: the % may be the effect or the level left
Escherichia coli [23] = assay: Antibacterial activity against Escherichia coli assessed as percent cumulative susceptible isolates at minimum inhibitory concentration of 0.06 ug/ml by CLSI broth microdilution method; parameters: scale not given: the % may be the effect or the level left
Escherichia coli [24] = assay: Antibacterial activity against Escherichia coli assessed as percent cumulative susceptible isolates at minimum inhibitory concentration of […] by CLSI broth microdilution method; parameters: scale not given: the % may be the effect or the level left
Escherichia coli [25] = assay: Antibacterial activity against Escherichia coli assessed as percent cumulative susceptible isolates at minimum inhibitory concentration of 1 ug/ml by CLSI broth microdilution method; parameters: scale not given: the % may be the effect or the level left
Klebsiella pneumoniae [26] = assay: Antibacterial activity against Klebsiella pneumoniae assessed as percent cumulative susceptible isolates at minimum inhibitory concentration of 0.06 ug/ml by CLSI broth microdilution method; parameters: scale not given: the % may be the effect or the level left
Klebsiella pneumoniae [27] = assay: Antibacterial activity against Klebsiella pneumoniae assessed as percent cumulative susceptible isolates at minimum inhibitory concentration of 0.5 ug/ml by CLSI broth microdilution method; parameters: scale not given: the % may be the effect or the level left
Klebsiella pneumoniae [28] = assay: Antibacterial activity against Klebsiella pneumoniae assessed as percent cumulative susceptible isolates at minimum inhibitory concentration of 2 ug/ml by CLSI broth microdilution method; parameters: scale not given: the % may be the effect or the level left
Klebsiella pneumoniae [29] = assay: Antibacterial activity against Klebsiella pneumoniae assessed as percent cumulative susceptible isolates at minimum inhibitory concentration of 4 ug/ml by CLSI broth microdilution method; parameters: scale not given: the % may be the effect or the level left
Klebsiella oxytoca [30] = assay: Antibacterial activity against Klebsiella oxytoca assessed as percent cumulative susceptible isolates at minimum inhibitory concentration of 0.06 ug/ml by CLSI broth microdilution method; parameters: scale not given: the % may be the effect or the level left
Klebsiella oxytoca [31] = assay: Antibacterial activity against Klebsiella oxytoca assessed as percent cumulative susceptible isolates at minimum inhibitory concentration of […] by CLSI broth microdilution method; parameters: scale not given: the % may be the effect or the level left
Enterobacter cloacae [32] = assay: Antibacterial activity against Enterobacter cloacae assessed as percent cumulative susceptible isolates at minimum inhibitory concentration of […] by CLSI broth microdilution method; parameters: scale not given: the % may be the effect or the level left
Enterobacter cloacae [33] = assay: Antibacterial activity against Enterobacter cloacae assessed as percent cumulative susceptible isolates at minimum inhibitory concentration of 1 ug/ml by CLSI broth microdilution method; parameters: scale not given: the % may be the effect or the level left
Staphylococcus aureus [34] = assay: Antibacterial activity against community-associated methicillin-resistant Staphylococcus aureus assessed as percent cumulative susceptible isolates at minimum inhibitory concentration of […] by CLSI broth microdilution method; parameters: scale not given: the % may be the effect or the level left
[35] = tested on: Staphylococcus epidermidis; assay: Antibacterial activity against methicillin-susceptible Staphylococcus epidermidis assessed as percent cumulative susceptible isolates at minimum inhibitory concentration of […] by CLSI broth microdilution method; parameters: scale not given: the % may be the effect or the level left

| SMILES | Activity [1] [%] | Activity (Streptococcus pneumoniae [2]) [%] | Activity (Streptococcus pneumoniae [3]) [%] | Activity (Streptococcus pneumoniae [4]) [%] | Activity (Enterococcus faecalis) [%] | Activity (Pseudomonas aeruginosa [5]) [%] | Activity (Pseudomonas aeruginosa [6]) [%] | Activity (Pseudomonas aeruginosa [7]) [%] | Activity [8] [%] | Activity [9] [%] | Activity (Acinetobacter baumannii [10]) [%] | Activity (Acinetobacter baumannii [11]) [%] | Activity (Acinetobacter baumannii [12]) [%] | MIC90 (Enterobacteriaceae) [µg/mL] | Activity (Staphylococcus aureus [13]) [%] | Activity (Staphylococcus aureus [14]) [%] | Activity (Staphylococcus aureus [15]) [%] | Activity (Staphylococcus aureus [16]) [%] | Activity (Staphylococcus aureus [17]) [%] | Activity (Staphylococcus aureus [18]) [%] | other results |
| --- | --- | --- | --- | --- | --- | --- | --- | --- | --- | --- | --- | --- | --- | --- | --- | --- | --- | --- | --- | --- | --- |
| C[C@H]1COc2c(N3CCN(C)CC3)c(F)cc3c(=O)c(C(=O)O)cn1c23.C[C@H]1COc2c(N3CCN(C)CC3)c(F)cc3c(=O)c(C(=O)O)cn1c23.O [LEVOFLOXACIN] | 62.8 | 0.5 | 10.2 | 3.1 | 35.8 | 42.3 | 59.9 | 100 | 46.2 | 84.6 | 86.7 | 93.3 | 100 | ≤ 0.06 | 0.5 | 88.8 | 91.4 | 93.6 | 100 | 8.7 | Activity (Staphylococcus aureus [19]): 9.4%; Activity (Enterococcus faecium [20]): 23.7%; Activity (Enterococcus faecium [21]): 28.9%; Activity (Enterococcus faecium [22]): 100%; Activity (Escherichia coli [23]): 66.4%; Activity (Escherichia coli [24]): 70%; Activity (Escherichia coli [25]): 75.1%; Activity (Klebsiella pneumoniae [26]): 69.8%; Activity (Klebsiella pneumoniae [27]): 87.4%; Activity (Klebsiella pneumoniae [28]): 93%; Activity (Klebsiella pneumoniae [29]): 96%; Activity (Klebsiella oxytoca [30]): 93.8%; Activity (Klebsiella oxytoca [31]): 100%; Activity (Enterobacter cloacae [32]): 90.3%; Activity (Enterobacter cloacae [33]): 91.7%; Activity (Staphylococcus aureus [34]): 24%; Activity [35]: 53.5% |
| COc1c(N2C[C@@H](C)C[C@H](N)C2)ccc2c(=O)c(C(=O)O)cn(C3CC3)c12 [NEMONOXACIN] | 100 | 99.4 | 100 | 84.4 | 90.1 | 14.6 | 51.1 | 91.2 | 26.9 | 73.1 | 86.7 | 93.3 | 100 | 0.5 (≈ 1.35 µM) | 88.8 | 93.9 | 94.9 | 99.2 | 100 | 16.5 | Activity (Staphylococcus aureus [19]): 34.6%; Activity (Enterococcus faecium [20]): 31.6%; Activity (Enterococcus faecium [21]): 42.1%; Activity (Enterococcus faecium [22]): 79%; Activity (Escherichia coli [23]): 22.7%; Activity (Escherichia coli [24]): 68.8%; Activity (Escherichia coli [25]): 74.8%; Activity (Klebsiella pneumoniae [26]): 1.5%; Activity (Klebsiella pneumoniae [27]): 77.9%; Activity (Klebsiella pneumoniae [28]): 92%; Activity (Klebsiella pneumoniae [29]): 94%; Activity (Klebsiella oxytoca [30]): 6.3%; Activity (Klebsiella oxytoca [31]): 81.3%; Activity (Enterobacter cloacae [32]): 83.3%; Activity (Enterobacter cloacae [33]): 91.7%; Activity (Staphylococcus aureus [34]): 60%; Activity [35]: 86% |
